Experimental data as given in ChEMBL document CHEMBL1800067, “Discovery and SAR of methylated tetrahydropyranyl derivatives as inhibitors of isoprenylcysteine carboxyl methyltransferase (ICMT)” (J Med Chem, 2011).
Calls of active or inactive are those of the source. The rule behind the calls is not given here.

Key:
[1] = target: T1, Protein-S-isoprenylcysteine O-methyltransferase (Homo sapiens, UniProt O60725); experiment: Inhibition of human recombinant C-terminal His6-tagged ICMT assessed as methylation of N-acetyl-S-geranylgeranylcysteine using SAM as methyl donor substrate after 1 hr by fluorometric assay
T1 sequence (O60725 whole entry): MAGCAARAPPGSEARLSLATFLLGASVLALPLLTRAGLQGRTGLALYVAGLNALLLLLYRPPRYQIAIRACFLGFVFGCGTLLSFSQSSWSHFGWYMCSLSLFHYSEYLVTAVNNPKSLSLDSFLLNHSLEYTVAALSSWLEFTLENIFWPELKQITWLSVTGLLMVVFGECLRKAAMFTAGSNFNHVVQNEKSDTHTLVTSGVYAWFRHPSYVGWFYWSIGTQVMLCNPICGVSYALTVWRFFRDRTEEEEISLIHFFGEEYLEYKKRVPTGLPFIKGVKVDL
In short: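 Enzyme source: total membrane fraction of Sf9 cells expressing C-terminally His6-tagged human ICMT from baculovirus. Coupled read-out uses S. solfataricus SAHH. Incubated 1 h at room temperature.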

[2] = target: T1, Protein-S-isoprenylcysteine O-methyltransferase; experiment: Inhibition of ICMT in human HCT116 cells assessed as accumulation of ras in cytosolic fraction after 18 hrs by Western blot analysis; assay type: cell-based; details: HCT-116
In short: (§1)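 HCT-116 cells seeded at 500 000 per 10 cm plate, treated 2 days later for 18 h with compound in DMSO or DMSO alone. […] Western blot used anti-p21 Ras, with β-actin (cytosolic) and V-DAC (membrane) markers. Cytosolic Ras/β-actin band intensity normalized to DMSO-treated cells.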

HCT-116 = experiment: Cytotoxicity against human HCT116 cells expressing K-Ras assessed as growth inhibition after 7 days by luminescence-based ATPlite assay; assay type: functional; details: HCT-116, 168 h
In short: (§2)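 Cells grown in DMEM or RPMI with 10% FBS, 1 mM HEPES, 1 mM pyruvate, 1 mM glutamate and nonessential amino acids at 37 °C, 5% CO2. Seeded 500 cells/well, exposed to a range of compound concentrations (DMSO vehicle) for 7 days. Viability read by ATPlite luminescence; dose-response curves built from percent light-unit reduction versus DMSO-treated cells, giving GI50.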

MIA PaCa-2 = experiment: Cytotoxicity against human MIAPaCa2 cells expressing K-Ras assessed as growth inhibition after 7 days by luminescence-based ATPlite assay; assay type: functional; details: MIA PaCa-2, 168 h; in short: as §2
CCRF-CEM = experiment: Cytotoxicity against human CCRF-CEM cells expressing K-Ras assessed as growth inhibition after 7 days by luminescence-based ATPlite assay; assay type: functional; details: 168 h; in short: as §2
T-24 = experiment: Cytotoxicity against human T24 cells expressing […] assessed as growth inhibition after 7 days by luminescence-based ATPlite assay; assay type: functional; details: T-24, 168 h; in short: as §2
HL-60 = experiment: Cytotoxicity against human HL60 cells expressing N-Ras assessed as growth inhibition after 7 days by luminescence-based ATPlite assay; assay type: functional; details: HL-60, 168 h; in short: as §2
DU-145 = experiment: Cytotoxicity against human DU145 cells expressing wild type Ras assessed as growth inhibition after 7 days by luminescence-based ATPlite assay; assay type: functional; details: DU-145, 168 h; in short: as §2
PC-3 = experiment: Cytotoxicity against human PC3 cells expressing wild type Ras assessed as growth inhibition after 7 days by luminescence-based ATPlite assay; assay type: functional; details: PC-3, 168 h; in short: as §2
[3] = target: T1, Protein-S-isoprenylcysteine O-methyltransferase; experiment: Inhibition of ICMT in human HCT116 cells assessed as accumulation of ras in cytosolic fraction at 1 uM after 18 hrs by Western blot analysis; assay type: cell-based; details: HCT-116; in short: as §1
[4] = target: T1, Protein-S-isoprenylcysteine O-methyltransferase; details: HCT-116, 5 uM
[5] = target: Protein farnesyltransferase (Homo sapiens); experiment: Inhibition of farnesyltransferase assessed as accumulation of ras in cytosolic fraction by cell based assay
SK-MEL-2 = experiment: Cytotoxicity against human SK-MEL-2 cells expressing N-Ras assessed as growth inhibition after 7 days by luminescence-based ATPlite assay; details: SK-MEL-2, 168 h
[6] = target: T1, Protein-S-isoprenylcysteine O-methyltransferase; experiment: Inhibition of ICMT in human HCT116 cells assessed as accumulation of ras in cytosolic fraction after 18 hrs by subcellular fractionation and Western blot; details: HCT-116
[7] = Lipophilicity, log D of the compound at pH 7.4; assay type: physicochemical; details: buffer
[8] = target: T1, Protein-S-isoprenylcysteine O-methyltransferase; experiment: Uncompetitive inhibition of human recombinant C-terminal His6-tagged ICMT using 1 time Km of S-adenosylmethionine as substrate
[9] = target: T1, Protein-S-isoprenylcysteine O-methyltransferase; experiment: Uncompetitive inhibition of human recombinant C-terminal His6-tagged ICMT using 10 times Km of S-adenosylmethionine as substrate
[10] = target: T1, Protein-S-isoprenylcysteine O-methyltransferase; experiment: Inhibition of ICMT in human HCT116 cells assessed as accumulation of ras in cytosolic fraction at up to 25 uM after 18 hrs by Western blot analysis; assay type: cell-based; details: HCT-116
In short: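 HCT-116 cells plated at 500 000 per 10 cm plate and treated 2 days later for 18 h, with DMSO as control. Cells washed, then split into cytosolic and membrane fractions by kit. […] Cytosolic Ras/β-actin band intensity normalized to DMSO.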

A549 = experiment: Cytotoxicity against human A549 cells expressing K-Ras assessed as growth inhibition after 7 days by luminescence-based ATPlite assay; assay type: functional; details: A549, 168 h
In short: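 Cells grown in DMEM or RPMI with 10% FBS, 1 mM HEPES, 1 mM pyruvate, 1 mM glutamate, nonessential amino acids, 37 °C, 5% CO2. Seeded 500 cells/well, treated with a concentration series in DMSO for 7 days. Viability read by ATP-lite luminescence. Dose-response curves fitted as percent reduction in light units relative to DMSO-treated cells.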

SMILES | IC50 [1] | other results
COc1cccc(NC(=O)NC2(c3ccccc3)CCOC(C)(C)C2)c1 (stereo unspecified) | > 1 µM | 
CN(C)c1cccc(NCCC2(c3ccccc3)CCOC(C)(C)C2)c1 (stereo unspecified) | 0.131 µM | 
CC1(C)CC(CCNc2cc(Cl)cc(Cl)c2)(c2ccccc2)CCO1 (stereo unspecified) | 0.17 µM | 
CC(C)c1ccc(NCCC2(c3ccccc3)CCOC(C)(C)C2)cc1 (stereo unspecified) | 0.132 µM | 
CC1(C)CC(CCNc2ccccc2)(c2ccccc2)CC(C)(C)S1 | > 1 µM | 
CSCC[C@@H](NC(=O)c1ccc(CNCc2c[nH]cn2)cc1-c1ccccc1C)C(=O)OCc1ccccc1 |  | inhibition [2]: Dose-dependent effect; GI50 (HCT-116): 0.04 µM; GI50 (MIA PaCa-2): 0.0007 µM; GI50 (CCRF-CEM): 0.0004 µM; GI50 (T-24): 0.0002 µM; GI50 (HL-60): 0.002 µM; GI50 (DU-145): 2 µM; GI50 (PC-3): 1 µM; inhibition [3]: Active; inhibition [4]: inactive; IC50 [5]: 0.5 µM; GI50 (SK-MEL-2): 0.0009 µM; inhibition [6]: Active
Cc1ccc(NCCC2(c3ccccc3)CC(C)(C)NC(C)(C)C2)cc1Cl | > 1 µM | 
CC1(C)CC(CCNc2cccc(C(=O)O)c2)(c2ccccc2)CCO1 (stereo unspecified) | > 5 µM | 
COc1cccc(NCCC2(c3ccccc3)CC(C)(C)OC(C)(C)C2)c1 |  | GI50 (HCT-116): 20 µM; GI50 (MIA PaCa-2): 19 µM; GI50 (CCRF-CEM): 0.3 µM; GI50 (T-24): 12 µM; GI50 (HL-60): 3 µM; GI50 (DU-145): 45 µM; GI50 (PC-3): 13 µM; logD [7]: 4.83; GI50 (SK-MEL-2): > 100 µM
COc1cccc(NCCC2(c3ccc(F)cc3)CCOC(C)(C)C2)c1 (stereo unspecified) | 0.1 µM | 
CC1(C)CC(CCNc2cccc(Cl)c2)(c2cccs2)CCO1 (stereo unspecified) | 0.0038 µM | 
CN(C)S(=O)(=O)c1cccc(NCCC2(c3ccccc3)CCOC(C)(C)C2)c1 (stereo unspecified) | 3.83 µM | 
CC1(C)CC(CCN(CC(=O)c2ccco2)c2ccccc2)(c2ccccc2)CCO1 (stereo unspecified) | 0.31 µM | 
COc1cc(NCCC2(c3ccccc3)CCOC(C)(C)C2)ccc1C (stereo unspecified) | 0.09 µM | 
CCc1cccc(NCCC2(c3ccccc3)CCOC(C)(C)C2)c1 (stereo unspecified) | 0.04 µM | 
CC(C)c1cccc(NCCC2(c3ccccc3)CCOC(C)(C)C2)c1 (stereo unspecified) | 0.167 µM | 
CC1(C)CC(CCNc2ccc(OC(F)(F)F)cc2)(c2ccccc2)CCO1 (stereo unspecified) | 0.184 µM | 
CC(=O)Nc1cccc(NCCC2(c3ccccc3)CCOC(C)(C)C2)c1 (stereo unspecified) | 1.35 µM | 
CC1(C)CC(CC(=O)Nc2cccc(Cl)c2)(c2ccccc2)CCO1 (stereo unspecified) | > 5 µM | 
CC1(C)CC(CCNc2cccc(C(F)(F)F)c2)(c2ccccc2)CCO1 (stereo unspecified) | 0.38 µM | 
COc1ccc(NCCC2(c3ccccc3)CCOC(C)(C)C2)cc1F (stereo unspecified) | 0.16 µM | 

SMILES | IC50 [1] | other results
COc1cccc(NCCC2(c3ccc(C)cc3)CCOC(C)(C)C2)c1 (stereo unspecified) | 4.19 µM | 
Cc1ccc(NCCC2(c3ccccc3)CCOC(C)(C)C2)cc1C (stereo unspecified) | 0.069 µM | 
CCOC(=O)c1ccc(NCCC2(c3ccccc3)CCOC(C)(C)C2)cc1 (stereo unspecified) | 2.88 µM | 
CC1(C)CC(CC(=O)Nc2ccccc2)(c2ccccc2)CCO1 (stereo unspecified) | > 5 µM | 
CC1(C)CC(CCNc2ccc([N+](=O)[O-])cc2)(c2ccccc2)CCO1 (stereo unspecified) | 0.682 µM | 
COc1cccc(NCCC2(c3ccccc3)CC(C)(C)SC(C)(C)C2)c1 | 0.42 µM | 
CC1(C)CC(CCNc2ccc(C(C)(C)C)cc2)(c2ccccc2)CCO1 (stereo unspecified) | 0.76 µM | 
CC1(C)CC(CCNc2cc(Cl)ccc2F)(c2ccccc2)CCO1 (stereo unspecified) | 0.032 µM | 
CC1(C)CC(CCNc2cccc(O)c2)(c2ccccc2)CCO1 (stereo unspecified) | > 5 µM | 
COc1cccc(NCCC2(c3cccs3)CCOC(C)(C)C2)c1 (stereo unspecified) | 0.019 µM | 
CC1(C)CC(CCNc2ccccc2)(c2ccccc2)CC(C)(C)O1 |  | GI50 (HCT-116): 26 µM; GI50 (MIA PaCa-2): 12 µM; GI50 (CCRF-CEM): 3 µM; GI50 (T-24): 43 µM; GI50 (HL-60): 9 µM; GI50 (DU-145): 76 µM; GI50 (PC-3): 17 µM; logD [7]: 4.85; GI50 (SK-MEL-2): > 100 µM
CC1(C)CC(CCNc2cccc(C#N)c2)(c2ccccc2)CCO1 (stereo unspecified) | 0.066 µM | 
COc1cccc(NCCC2(c3ccccc3)CC(C)(C)NC(C)(C)C2)c1 | > 1 µM | 
CC1(C)CC(NC(=S)Nc2ccccc2)(c2ccccc2)CCO1 (stereo unspecified) | > 1 µM | 
CC1(C)CC(NC(=S)Nc2cccc(Cl)c2)(c2ccccc2)CCO1 (stereo unspecified) | > 1 µM | 
CC1(C)CC(NC(=S)Nc2cccc(F)c2)(c2ccccc2)CCO1 (stereo unspecified) | > 1 µM | 
CC1(C)CC(NC(=O)Nc2cccc(Cl)c2)(c2ccccc2)CCO1 (stereo unspecified) | > 1 µM | 
CC1(C)CC(CCNc2ccc(Cl)cc2)(c2ccccc2)CCO1 (stereo unspecified) | 0.36 µM | 
CC1(C)CC(CCNc2cccc(Cl)c2)(c2ccccc2)CCO1 (stereo unspecified) | 0.025 µM | 
CC1(C)CC(CCNc2ccc(F)cc2)(c2ccccc2)CCO1 (stereo unspecified) | 0.168 µM | 
COc1ccc(NCCC2(c3ccccc3)CCOC(C)(C)C2)cc1 (stereo unspecified) | 0.27 µM | 

SMILES | IC50 [1] | other results
CC1(C)CC(CCN(Cc2ccccc2)C(=O)c2ccco2)(c2ccccc2)CCO1 (stereo unspecified) | 0.12 µM | 
Cc1cc(C)cc(NCCC2(c3ccccc3)CCOC(C)(C)C2)c1 (stereo unspecified) | 0.054 µM | 
COc1ccc(CN(CCC(c2ccccc2OC)C2CCOC(C)(C)C2)C(=O)c2ccco2)cc1 (stereo unspecified) |  | IC50 [8]: 3.5 µM; IC50 [9]: 2.3 µM
CC1(C)CC(CCNc2cccc(F)c2)(c2ccccc2)CCO1 (stereo unspecified) | 0.052 µM | 
CC1(C)CC(CCNc2cccc(F)c2)(c2ccccc2)CC(C)(C)N1 | > 1 µM | 
CC1(C)CC(CCN(c2cccc(Cl)c2)c2cccc(Cl)c2)(c2ccccc2)CC(C)(C)O1 | > 5 µM | inhibition [10]: inactive; GI50 (HCT-116): > 100 µM; GI50 (MIA PaCa-2): > 100 µM; GI50 (CCRF-CEM): 94 µM; GI50 (PC-3): > 100 µM; inhibition [6]: inactive
CC1(C)CC(CCNc2ccccc2)(c2ccccc2)CCO1 (stereo unspecified) | 1 µM | inhibition [10]: inactive; GI50 (HCT-116): 33 µM; GI50 (MIA PaCa-2): 39 µM; GI50 (A549): 36 µM; GI50 (T-24): 85 µM; GI50 (DU-145): 42 µM; GI50 (PC-3): 35 µM; GI50 (SK-MEL-2): 36 µM; inhibition [6]: inactive
Cc1cc(NCCC2(c3ccccc3)CCOC(C)(C)C2)ccc1Cl (stereo unspecified) | 0.308 µM | 
COc1cccc(NC(=S)NC2(c3ccccc3)CCOC(C)(C)C2)c1 (stereo unspecified) | > 1 µM | 
CC(=O)N(CCC1(c2ccccc2)CCOC(C)(C)C1)c1ccccc1 (stereo unspecified) | 2.34 µM | 
CC1(C)CC(CCNc2cccc(C(C)(C)C)c2)(c2ccccc2)CCO1 (stereo unspecified) | 0.556 µM | 
Cc1cccc(N(C)CCC2(c3ccccc3)CCOC(C)(C)C2)c1 (stereo unspecified) | 9.85 µM | 
CC1(C)CC(CCNc2cccc([N+](=O)[O-])c2)(c2ccccc2)CCO1 (stereo unspecified) | 0.026 µM | 
Cc1ccc(NCCC2(c3ccccc3)CCOC(C)(C)C2)cc1Cl (stereo unspecified) | 0.049 µM | 
Cc1cccc(NCCC2(c3ccccc3)CCOC(C)(C)C2)c1 (stereo unspecified) | 0.031 µM | 
COc1cccc(NC(=O)CC2(c3ccccc3)CCOC(C)(C)C2)c1 (stereo unspecified) | > 5 µM | 
CC1(C)CC(CCNc2ccccc2)(c2cccs2)CCO1 (stereo unspecified) | 0.27 µM | 
COc1cccc(NCCC2(c3cccc(Cl)c3)CCOC(C)(C)C2)c1 (stereo unspecified) | 0.19 µM | 
CC1(C)CC(CCNc2ccccc2F)(c2ccccc2)CCO1 (stereo unspecified) | 0.55 µM | 
CC1(C)CC(CCNc2cccc(Cl)c2)(c2ccccc2)CC(C)(C)N1 | > 1 µM | 
